# Reference: ChEMBL document CHEMBL4680229, “Design, synthesis and bioactivity study of N-salicyloyl tryptamine derivatives as multifunctional agents for the treatment of neuroinflammation” (Eur J Med Chem, 2020)
# Active and inactive are the calls of the source. No cut-off for these calls is given here.
# Key:
# C6 [1] = assay: Cytotoxicity against rat C6 cells assessed as reduction in cell viability after 24 hrs by MTT assay; assay type: cell-based; details: C6, 24 h
# In short: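 C6 or BV2 cells seeded at 1–5×10^5 per well; after 12 h exposed to 0, 6.25, 12.5, 25, 50 or 100 μM (final, DMSO <0.4%) for 24 h. MTT added for 4 h, dissolved in DMSO, read at 570 nm. IC50 as mean of three independent experiments run in triplicate.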
# C6 [2] = assay: Inhibition of LPS-induced NO production in rat C6 cells incubated for 24 hrs by Griess reagent based assay; assay type: functional, cell-based; details: C6, 24 h
# In short: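 C6 cells at 5×10^5 cells/mL, LPS 10 μg/mL plus compound at 2.5–40 μM final for 24 h. Nitrite measured with Griess reagent at 540 nm against a NaNO2 standard; IC50 from three repeats.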
# [3] = Inhibition of LPS-induced NO production in mouse BV-2 cells incubated for 24 hrs by Griess reagent based assay; assay type: functional, cell-based; details: BV-2, 24 h
# In short: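 BV2 cells at 5×10^5 cells/mL, LPS 1 μg/mL plus compound at 2.5–40 μM final for 24 h. Supernatant nitrite measured with Griess reagent for 15 min at room temperature in the dark, 540 nm, against a NaNO2 standard curve; IC50 from three repeats.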
# [4] = Antioxidant activity assessed as DPPH radical scavenging activity incubated for 30 mins; assay type: functional
# In short: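 Compound in ethanol at 2.5–40 μM final, mixed 1:1 with 700 μmol/L ethanolic DPPH; 30 min in the dark at room temperature, absorbance at 515 nm. Serotonin used as standard; EC50 from three independent experiments.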
# [5] = biological target: T1, Prostaglandin G/H synthase 2 (Mus musculus) (UniProt Q05769); assay: Inhibition of COX2 in LPS-induced mouse BV-2 cells assessed as reduction in PGE2 production after 24 hrs by ELISA; assay type: cell-based
# T1 sequence (whole entry): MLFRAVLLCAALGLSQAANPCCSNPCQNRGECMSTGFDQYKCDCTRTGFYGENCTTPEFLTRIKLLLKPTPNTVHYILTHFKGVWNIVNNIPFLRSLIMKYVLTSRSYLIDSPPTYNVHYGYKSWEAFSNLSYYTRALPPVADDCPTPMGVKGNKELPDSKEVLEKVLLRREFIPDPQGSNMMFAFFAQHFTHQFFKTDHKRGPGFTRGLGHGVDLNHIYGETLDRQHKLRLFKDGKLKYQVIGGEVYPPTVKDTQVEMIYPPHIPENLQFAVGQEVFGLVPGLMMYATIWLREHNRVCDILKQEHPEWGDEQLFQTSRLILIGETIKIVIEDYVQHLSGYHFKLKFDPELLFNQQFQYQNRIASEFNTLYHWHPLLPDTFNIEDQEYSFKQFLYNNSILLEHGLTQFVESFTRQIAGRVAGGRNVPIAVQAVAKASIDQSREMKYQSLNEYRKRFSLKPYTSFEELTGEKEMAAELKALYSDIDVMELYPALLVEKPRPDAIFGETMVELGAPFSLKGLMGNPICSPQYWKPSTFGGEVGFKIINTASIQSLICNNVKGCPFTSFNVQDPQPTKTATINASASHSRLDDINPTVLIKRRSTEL
# In short: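 BV2 cells at 5×10^5 cells/mL stimulated with LPS 1 μg/mL; compound at 10, 20 or 40 μM final for 24 h, DMSO in blanks. Supernatant TNF-α and IL-10 measured by sandwich ELISA and PGE2 by competitive ELISA, OD at 450 nm; at least three independent experiments.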
# BV-2 = assay: Antiinflammatory activity against LPS-induced mouse BV-2 cells assessed as decrease in COX2 protein expression at 40 uM after 24 hrs by Western blot analysis; assay type: functional, cell-based
# In short: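 BV2 cells in DMEM with 10% FBS; LPS 1 μg/mL plus compound at 10, 20 or 40 μM final for 24 h. Lysates in RIPA with 1 mM PMSF; 30 μg protein on 8% SDS-PAGE and blotted for iNOS and COX-2, GAPDH as reference; ECL detection and densitometry; at least three independent experiments.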
# [6] = Toxicity in LPS-induced hippocampal neuroinflammatory Kunming mouse model assessed as behavioral changes at 50 mg/kg, ip administered bid for 6 days […]; assay type: organism-based; details: in vivo, 144 h, time 6 day
# In short: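 Male Kunming mice (8 weeks, 20–25 g, n = 10/group) were anaesthetised with i.p. chloral hydrate, then given LPS (3 μL of 10 mg/mL) into the lateral ventricle at 0.5 μL/min; sham mice received 3 μL saline. Compound was then given i.p. at 50 mg/kg in saline with 1% methyl cellulose for six consecutive days. Behaviour and deaths were recorded, and hippocampal slices were Nissl-stained.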
# Mus musculus [7] = assay: Antiinflammatory activity against LPS-induced hippocampal neuroinflammatory Kunming mouse model assessed as reduction in GFAP level in hippocampus at 50 mg/kg, ip administered bid for 6 days by DAPI staining based microscopic method; assay type: functional, organism-based; details: time 6.0 day
# Mus musculus [8] = assay: Antiinflammatory activity against LPS-induced hippocampal neuroinflammatory Kunming mouse model assessed as increase in integral neurons at 50 mg/kg, ip administered bid for 6 days by Nissl staining based microscopic method; assay type: functional, organism-based; details: time 6.0 day
# [9] = Toxicity in Kunming mouse assessed as behavioral changes at 1000 mg/kg, po up to 14 days; assay type: organism-based; details: in vivo, 336 h, time <=14 day
# In short: (§1)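 Mice, five male and five female, given a single oral dose of 1000 mg/kg and observed for behaviour for 14 days. Heart, liver, kidney and stomach then examined grossly and after H&E staining, compared with vehicle controls.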
# [10] = Toxicity in Kunming mouse assessed as changes in heart at 1000 mg/kg, po after 14 days; assay type: organism-based; details: in vivo, 336 h, time 14 day; in short: as §1
# [11] = Toxicity in Kunming mouse assessed as changes in liver at 1000 mg/kg, po after 14 days; assay type: organism-based; details: in vivo, 336 h, time 14 day; in short: as §1
# [12] = Toxicity in Kunming mouse assessed as changes in kidney at 1000 mg/kg, po after 14 days; assay type: organism-based; details: in vivo, 336 h, time 14 day; in short: as §1
# [13] = Toxicity in Kunming mouse assessed as changes in stomach at 1000 mg/kg, po after 14 days; assay type: organism-based; details: in vivo, 336 h, time 14 day; in short: as §1
# [14] = Half life in Sprague-Dawley rat at 50 mg/kg, ip up to 24 hrs by LC-MS analysis; assay type: ADME, organism-based; details: in vivo
# In short: (§2)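 Male Sprague-Dawley rats, six per group, single 50 mg/kg intraperitoneal dose; parameters derived by non-compartmental analysis using the linear trapezoidal method; mean ± SD, n = 6.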
# [15] = Tmax in Sprague-Dawley rat at 50 mg/kg, ip up to 24 hrs by LC-MS analysis; assay type: ADME, organism-based; details: in vivo; in short: as §2
# [16] = Cmax in Sprague-Dawley rat at 50 mg/kg, ip up to 24 hrs by LC-MS analysis; assay type: ADME, organism-based; parameters: route intraperitoneal, dose 50 mg/kg, time <=24; details: in vivo; in short: as §2
# [17] = biological target: Prostaglandin G/H synthase 2 (Homo sapiens) (UniProt P35354); assay: Inhibition of human COX2 assessed as reduction in PGF2alpha formation using arachidonic acid as substrate incubated for 10 mins by ELISA
# Sequence of Prostaglandin G/H synthase 2 (Homo sapiens) (P35354 whole entry, looked up): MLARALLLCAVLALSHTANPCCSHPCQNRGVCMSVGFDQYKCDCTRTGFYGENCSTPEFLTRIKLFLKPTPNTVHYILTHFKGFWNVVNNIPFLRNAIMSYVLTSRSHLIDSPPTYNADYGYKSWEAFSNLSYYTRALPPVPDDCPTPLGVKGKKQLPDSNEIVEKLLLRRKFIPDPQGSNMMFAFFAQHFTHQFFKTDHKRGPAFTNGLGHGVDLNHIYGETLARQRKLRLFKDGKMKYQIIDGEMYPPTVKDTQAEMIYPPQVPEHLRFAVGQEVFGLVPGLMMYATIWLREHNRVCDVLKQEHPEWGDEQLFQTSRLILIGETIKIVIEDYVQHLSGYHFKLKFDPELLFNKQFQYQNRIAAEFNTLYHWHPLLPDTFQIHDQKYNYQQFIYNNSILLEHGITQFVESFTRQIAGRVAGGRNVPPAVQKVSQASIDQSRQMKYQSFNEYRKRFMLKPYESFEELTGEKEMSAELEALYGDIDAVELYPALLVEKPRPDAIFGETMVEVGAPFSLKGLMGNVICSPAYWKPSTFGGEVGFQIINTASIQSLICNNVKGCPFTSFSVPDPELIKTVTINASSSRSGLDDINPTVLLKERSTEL
# [18] = biological target: Prostaglandin G/H synthase 1 (Homo sapiens) (UniProt P23219); assay: Inhibition of human COX1 assessed as reduction in PGF2alpha formation using arachidonic acid as substrate incubated for 10 mins by ELISA
structure (smiles),measurement,setting,value
Cc1ccc(C(=O)NCCc2c[nH]c3ccccc23)c(O)c1,IC50,C6 [1],> 100 µM
same,IC50,C6 [2],7.48 µM
same,IC50,[3],4.94 µM
same,EC50,[4],25.2 µM
same,inhibition,[5],Dose-dependent effect
same,Activity,BV-2,inactive
same,Activity,[6],Non-Toxic
same,Activity,Mus musculus [7],Active
same,Activity,Mus musculus [8],Active
same,Activity,[9],Non-Toxic
same,Activity,[10],Non-Toxic
same,Activity,[11],Non-Toxic
same,Activity,[12],Non-Toxic
same,Activity,[13],Non-Toxic
same,half-life,[14],13.9 h
same,Tmax,[15],0.19 h
same,Cmax,[16],2.1 µg/mL
same,IC50,[17],4.16 µM
same,IC50,[18],16.4 µM
O=C(NCCc1c[nH]c2ccc(O)cc12)c1ccccc1Nc1ccccc1,IC50,C6 [1],> 100 µM
same,IC50,C6 [2],6.73 µM
same,IC50,[3],37.2 µM
same,EC50,[4],3.82 µM
same,inhibition,[5],Dose-dependent effect
same,Activity,BV-2,Active
same,Activity,[6],Non-Toxic
same,Activity,Mus musculus [7],Active
same,Activity,Mus musculus [8],Active
same,Activity,[9],Non-Toxic
same,Activity,[10],Non-Toxic
same,Activity,[11],Non-Toxic
same,Activity,[12],Non-Toxic
same,Activity,[13],Non-Toxic
same,half-life,[14],2.72 h
same,Tmax,[15],0.92 h
same,Cmax,[16],6.08 µg/mL
same,IC50,[17],0.5 µM
same,IC50,[18],0.38 µM
